ChEMBL document CHEMBL1122654, “Phosphorus analogues of gamma-aminobutyric acid, a new class of anticonvulsants” (J Med Chem, 1984)
Calls of active or inactive are those of the source.

Key:
[1] = Partition coefficient (logP); assay type: physicochemical; conditions: octanol/water
[2] = target: GABA B receptor (Rattus norvegicus) (UniProt Q9Z0U4+O88871); experiment: (§1) Displacement of [3H]GABA from GABA-B binding sites in brain homogenates (relative to 100 uM baclofen) at 100 uM; assay type: tissue-based
In short: (§2)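 Rat brain membrane binding (male Sprague-Dawley) using 10 nM [3H]GABA, with 100 µM isoguvacine present to block GABA-A sites. Test concentration 100 µM. Percent inhibition expressed relative to 100 µM baclofen. Mean of two separate experiments, each in triplicate.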

Mus musculus [3] = experiment: In vivo anticonvulsant activity against pentylene tetrazole seizure threshold(SMC) in mice 4 hr after sc administration; inactive at 600 mg/kg; assay type: functional, organism-based; set-up: dose 600 mg/kg
Mus musculus [4] = experiment: In vivo anticonvulsant activity against pentylene tetrazole seizure threshold(SMC) in mice 0.5 hr after sc administration; inactive at 600 mg/kg; assay type: functional, organism-based; set-up: dose 600 mg/kg
[5] = target: GABA-A receptor; anion channel (Rattus norvegicus) (UniProt O09028+P15431+P18506+P18508+P19969+P20236+P23574+P23576+P28471+P28473+P30191+P62813+P63079+P63138+Q91ZM7+Q9ES14); experiment: Displacement of [3H]-GABA from Gamma-aminobutyric acid A receptor binding sites in brain homogenates (relative to 1 mM GABA) at 100 uM; assay type: tissue-based
In short: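 Male Sprague-Dawley rat brain, frozen, homogenized in 50 mM Tris-citrate (pH 7.1 at 4 °C). Membranes treated with 0.05% Triton X-100 for 30 min at 37 °C and resuspended at 0.5–1.0 mg/mL protein. Incubated with 8 nM [3H]GABA for 5 min at 4 °C, stopped by centrifugation, and counted by scintillation. Test concentration 100 µM. Expressed as percent of the inhibition given by 1 mM GABA. Mean of two experiments, each in triplicate.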

Mus musculus [6] = experiment: In vivo neurotoxicity at 600 mg/kg, number of animals exhibiting neurotoxicity in the rotarod test / number of animals tested at 0.5 hr; assay type: toxicity, organism-based; set-up: dose 600 mg/kg
Mus musculus [7] = experiment: In vivo anticonvulsant activity against electric shock induced seizures(MES) in mice 4 hr after ip administration; inactive at 600 mg/kg; assay type: functional, organism-based; set-up: dose 600 mg/kg
Mus musculus [8] = experiment: In vivo neurotoxicity at 600 mg/kg, number of animals exhibiting neurotoxicity in the rotarod test / number of animals tested 4 hr; assay type: toxicity, organism-based; set-up: dose 600 mg/kg
Mus musculus [9] = experiment: In vivo anticonvulsant activity against electric shock induced seizures(MES) in mice 0.5 hr after ip administration; inactive at 600 mg/kg; assay type: functional, organism-based; set-up: dose 600 mg/kg
Mus musculus [10] = experiment: In vivo neurotoxicity at 600 mg/kg, number of animals exhibiting neurotoxicity in the rotarod test / number of animals tested at 0.5 hr; 0/4; assay type: toxicity, organism-based; set-up: dose 600 mg/kg
Mus musculus [11] = experiment: In vivo neurotoxicity at 600 mg/kg, number of animals exhibiting neurotoxicity in the rotarod test / number of animals tested 4 hr; 0/2; assay type: toxicity, organism-based; set-up: dose 600 mg/kg
Mus musculus [12] = experiment: In vivo anticonvulsant activity against pentylene tetrazole seizure threshold(SMC) in mice 4 hr after sc administration; - indicates inactive at 600 mg/kg; assay type: functional, organism-based; set-up: dose 600 mg/kg
Mus musculus [13] = experiment: In vivo anticonvulsant activity against pentylene tetrazole seizure threshold(SMC) in mice 0.5 hr after sc administration; +++ indicates activity at 100 mg/kg; assay type: functional, organism-based; set-up: dose 100 mg/kg
Mus musculus [14] = experiment: In vivo anticonvulsant activity against electric shock induced seizures(MES) in mice 4 hr after ip administration; + indicates activity at 600 mg/kg; assay type: functional, organism-based; set-up: dose 600 mg/kg
Mus musculus [15] = experiment: In vivo anticonvulsant activity against electric shock induced seizures(MES) in mice 0.5 hr after ip administration; + indicates activity at 600 mg/kg.; assay type: functional, organism-based; set-up: dose 600 mg/kg
Mus musculus [16] = experiment: In vivo anticonvulsant activity against electric shock induced seizures(MES) in mice 0.5 hr after ip administration; active at 600 mg/kg; assay type: functional, organism-based; set-up: dose 600 mg/kg
Rattus norvegicus = organism: Rattus norvegicus; experiment: as §1; assay type: tissue-based; in short: as §2
Mus musculus [17] = experiment: In vivo neurotoxicity at 600 mg/kg, number of animals exhibiting neurotoxicity in the rotarod test / number of animals tested at 0.5 hr; 1/4; assay type: toxicity, organism-based; set-up: dose 600 mg/kg

COP(=S)(OC)Oc1ccc([N+](=O)[O-])c(C(C)C)c1
logP [1]: 4.05

CCOP(=S)(OCC)Oc1ccccc1NC(C)=O
inhibition [2]: 35%

CC(=O)Nc1ccccc1OP(=O)(Oc1ccccc1NC(C)=O)c1ccccc1
Anticonvulsant activity (Mus musculus [3]): inactive
Anticonvulsant activity (Mus musculus [4]): inactive
inhibition [5]: 46%
Toxicity (Mus musculus [6]): Not Active
Anticonvulsant activity (Mus musculus [7]): inactive
Toxicity (Mus musculus [8]): Not Active
Anticonvulsant activity (Mus musculus [9]): inactive

COP(=S)(OC)Oc1ccc([N+](=O)[O-])c(C)c1 [FENITROTHION]
logP [1]: 3.3

COP(=S)(OC)Oc1ccc([N+](=O)[O-])cc1Cl [DICAPTHON]
logP [1]: 3.44

CCOP(=S)(OCC)Oc1ccc(SC)c(Cl)c1
logP [1]: 5.06

CCOP(=O)(OCC)Oc1ccc(SC)cc1Cl
logP [1]: 3.05

COP(=O)(OC)c1cccc(N)c1
Toxicity (Mus musculus [10]): 0
Toxicity (Mus musculus [11]): 0
Anticonvulsant activity (Mus musculus [12]): inactive
inhibition [5]: 13%
inhibition [2]: 13%
Anticonvulsant activity (Mus musculus [13]): Active
Anticonvulsant activity (Mus musculus [14]): Active
Anticonvulsant activity (Mus musculus [15]): Active

CCc1cc(OP(=S)(OC)OC)ccc1[N+](=O)[O-]
logP [1]: 3.84

CCOP(=O)(OCC)Oc1ccc(SC)c(Cl)c1
logP [1]: 3.21

CC(C)(C)CC(C)(C)NP(=O)(Oc1ccccc1)Oc1ccccc1
Anticonvulsant activity (Mus musculus [16]): active at 600 mg/kg
inhibition [2]: 65%

COP(=S)(OC)Oc1ccc([N+](=O)[O-])c(Cl)c1 [CHLORTHION]
logP [1]: 3.45

CCOP(=S)(OCC)Oc1ccccc1
logP [1]: 3.46

CCCCN1C(=O)CCP1(=O)c1ccccc1 (stereo unspecified)
inhibition [5]: 17%
inhibition (Rattus norvegicus): 67%

COP(=O)(OC)Oc1ccc([N+](=O)[O-])cc1 [DIMETHYL 4-NITROPHENYL PHOSPHATE]
logP [1]: 1.27

CCOP(=O)(CCCN)OCC
Toxicity (Mus musculus [11]): 0
Toxicity (Mus musculus [17]): 1

COP(=O)(OC)Oc1ccc([N+](=O)[O-])c(Cl)c1
logP [1]: 1.83

CCOP(=S)(OCC)Oc1ccc(SC)cc1Cl
logP [1]: 4.4

COP(=O)(OC)Oc1ccc([N+](=O)[O-])c(C(C)C)c1
logP [1]: 2.57

CCOP(=O)(OCC)Oc1ccccc1 [PHOSPHORIC ACID DIETHYL ESTER PHENYL ESTER]
logP [1]: 1.64
